Experimental findings from ChEMBL document CHEMBL1138278, “Aromatic amide derivatives of 5,6-dimethoxy-2,3-dihydro-1H-inden(-1-yl)acetic acid as anti-inflammatory agents free of ulcerogenic liability” (Bioorg Med Chem Lett, 2007) are described below.

Data set [1] relates to Rattus norvegicus. Put plainly: Antipyretic activity against LPS-induced pyresis in Wistar rat assessed as change in rectal temperature at 100 mg/kg, po after 3 hrs. The format is functional. The gist of the method:
(§1)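 Male Wistar rats (170 ± 20 g) dosed orally: test agents at 100 mg/kg, indomethacin and aspirin at 10 mg/kg and 100 mg/kg. Half an hour later, LPS in apyrogenic saline given at 100 µg/kg i.p. Rectal temperature taken by telethermometer probe immediately before LPS and hourly from 1 to 7 h after. Change in temperature reported; means ± SEM, n = 6.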

Data set [2] relates to Rattus norvegicus. Kind of data set: Antiinflammatory activity in Wistar rat assessed as inhibition of carrageenan-induced paw edema at 10 mg/kg, after 24 hrs. Format: functional. In a few lines: (§2)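 Male Wistar rats (170 ± 20 g) dosed orally: test agents at 100 mg/kg, reference at 10 mg/kg. One hour later, 0.1 ml of 1% carrageenan injected subplantar into the right hind paw.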
(In general: The carrageenan paw model is a standard test of acute inflammation.)

Data set [3] has as its system Rattus norvegicus. Kind of data set: Antipyretic activity against LPS-induced pyresis in Wistar rat assessed as change in rectal temperature at 100 mg/kg, po after 7 hrs. The format is functional. The gist of the method: as §1
The subject of data set [4] is Rattus norvegicus. Kind of data set: Antipyretic activity against LPS-induced pyresis in Wistar rat assessed as change in rectal temperature at 100 mg/kg, po after 4 hrs. Format: functional. The gist of the method: as §1
The subject of data set [5] is Rattus norvegicus. Put plainly: Antiarthritic activity against adjuvant-induced arthritis in Wistar rat assessed as inhibition of paw edema at 10 mg/kg, po on day 3. The format is functional. Particulars: 72 h. The gist of the method: (§3)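 Male Wistar rats (160 ± 10 g) dosed orally once daily for 14 days, from the day before injecting 0.1 ml Freund's complete adjuvant into the subplantar surface of the right hind paw. Paw swelling, including the uninjected left paw, and body weight recorded. Means ± SEM, n = 6; p < 0.05 versus control.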

For data set [6], the system named is Rattus norvegicus. Kind of data set: Antiinflammatory activity in Wistar rat assessed as inhibition of carrageenan-induced paw edema at 10 mg/kg, after 1 hr. The format is functional. The gist of the method:
(§4)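 Male Wistar rats, 170 ± 20 g, dosed orally; 0.1 ml of 1% carrageenan injected into the right hind paw subplantar region 1 h after dosing. Paw volume read by plethysmometer at 0, 1, 2, 3, 4, 6 and 24 h after carrageenan. Percent inhibition of edema is calculated against the control group. n = 6, mean ± SEM.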

In data set [7] the test system is Rattus norvegicus. Kind of data set: Antipyretic activity against LPS-induced pyresis in Wistar rat assessed as change in rectal temperature at 100 mg/kg, po after 2 hrs. Format: functional. In a few lines:
as §1

Data set [8] relates to Rattus norvegicus. Kind of data set: Antiinflammatory activity in Wistar rat assessed as inhibition of carrageenan-induced paw edema at 10 mg/kg, after 6 hrs. Format: functional. In a few lines:
as §2

In data set [9] the test system is Rattus norvegicus. Kind of data set: Antiarthritic activity against adjuvant-induced arthritis in Wistar rat assessed as inhibition of paw edema at 10 mg/kg, po on day 8. Format: functional. The following applies: 192 h. In a few lines:
as §3

Data set [10] relates to Rattus norvegicus. Kind of data set: Toxicity in 24 hrs fasted Wistar rat assessed as ulcer index at 30 mg/kg, po after 6 hrs. Format: organism-based. Details: dose 30 mg/kg, route oral. The following applies: in vivo. In a few lines: (§5)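 Male Wistar rats (175 ± 25 g) fasted 24 h and dosed orally. Acute arm: test agents at 100 mg/kg, indomethacin at 30 mg/kg; rats killed after 6 h, stomachs opened along the greater curvature and scored for ulcers. Chronic arm: 14-day dosing, stomachs examined post mortem at the end of the arthritis study. Ulcer index means ± SEM, n = 4.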

In data set [11] the test system is Mus musculus. Kind of data set: Analgesic activity in Swiss Albino mouse assessed as inhibition of acetic acid-induced writhing responses at 100 mg/kg, po after 1 hr. Format: functional. The gist of the method:
(§6)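 Mice dosed orally; one hour later injected i.p. with 1% v/v acetic acid at 0.1 ml/10 g. Writhings counted over 15 min, starting five minutes after injection. Means ± SEM, n = 6; p < 0.05 versus control group.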

Data set [12] has as its system Rattus norvegicus. Kind of data set: Antipyretic activity against LPS-induced pyresis in Wistar rat assessed as change in rectal temperature at 100 mg/kg, po after 5 hrs. The format is functional. In a few lines: as §1
Data set [13] is filed under the species Rattus norvegicus. Put plainly: animal or person. The following applies: Wistar, 2 h, read-out: Inhibition.
The test system of data set [14] is Rattus norvegicus. Put plainly: Antiarthritic activity against adjuvant-induced arthritis in Wistar rat assessed as inhibition of paw edema at 10 mg/kg, po on day 13. Format: functional. Particulars: 312 h. The gist of the method: as §3
In data set [15] the test system is Rattus norvegicus. Kind of data set: Toxicity in 24 hrs fasted Wistar rat assessed as ulcer index […], po after 14 days. Format: organism-based. Further details: route oral. The following applies: in vivo, 336 h. The gist of the method:
as §5

For data set [16], the system named is Rattus norvegicus. Kind of data set: Antiarthritic activity against adjuvant-induced arthritis in Wistar rat assessed as weight change at 10 mg/kg, po. Format: functional. In a few lines: as §3
The subject of data set [17] is Rattus norvegicus. Put plainly: Antiinflammatory activity in Wistar rat assessed as inhibition of carrageenan-induced paw edema at 10 mg/kg, after 3 hrs. Format: functional. In a few lines:
as §4

Data set [18] concerns Rattus norvegicus. Put plainly: Antiinflammatory activity in Wistar rat assessed as inhibition of carrageenan-induced paw edema at 10 mg/kg, after 4 hrs. The format is functional. In a few lines: as §4
The subject of data set [19] is Mus musculus. Put plainly: Analgesic activity in Swiss Albino mouse assessed as number of acetic acid-induced writhing at 100 mg/kg, po after 1 hr relative to control. Format: functional. The gist of the method: as §6
Data set [20] concerns Rattus norvegicus. Put plainly: Antipyretic activity against LPS-induced pyresis in Wistar rat assessed as change in rectal temperature at 100 mg/kg, po after 1 hr. Format: functional. In a few lines: as §1
Data set [21] deals with Rattus norvegicus. Put plainly: Antipyretic activity against LPS-induced pyresis in Wistar rat assessed as change in rectal temperature at 100 mg/kg, po after 6 hrs. The format is functional. In a few lines:
as §1

The test system of data set [22] is Rattus norvegicus. Put plainly: Antiinflammatory activity in Wistar rat assessed as inhibition of carrageenan-induced paw edema at 100 mg/kg, after 2 hrs. The format is functional. The gist of the method:
as §2

The test system of data set [23] is Rattus norvegicus. Kind of data set: Antiarthritic activity against adjuvant-induced arthritis in Wistar rat assessed as weight change at 100 mg/kg, po. The format is functional. The gist of the method:
as §3

For data set [24], the system named is Rattus norvegicus. Put plainly: Antiinflammatory in SKF-525A pretreated Wistar rat assessed as inhibition of carrageenan-induced paw edema at 100 mg/kg, po after 6 hrs. Format: functional.
The test system of data set [25] is Rattus norvegicus. Kind of data set: Antiinflammatory in SKF-525A pretreated Wistar rat assessed as inhibition of carrageenan-induced paw edema at 100 mg/kg, po after 4 hrs. Format: functional.
The test system of data set [26] is Rattus norvegicus. Put plainly: Toxicity in 24 hrs fasted Wistar rat assessed as ulcer index at 100 mg/kg, po after 6 hrs. Format: organism-based. Details: dose 100 mg/kg, route oral. The following applies: in vivo. In a few lines: as §5
For data set [27], the system named is Rattus norvegicus. Kind of data set: Antiarthritic activity against adjuvant-induced arthritis in Wistar rat assessed as inhibition of paw edema at 100 mg/kg, po on day 13. The following applies: 312 h. The format is functional. The gist of the method: as §3
The test system of data set [28] is Rattus norvegicus. Kind of data set: Antiinflammatory activity in Wistar rat assessed as inhibition of carrageenan-induced paw edema at 100 mg/kg, after 1 hr. The format is functional. The gist of the method:
as §2

Data set [29] concerns Rattus norvegicus. Kind of data set: Antiinflammatory in SKF-525A pretreated Wistar rat assessed as inhibition of carrageenan-induced paw edema at 100 mg/kg, po after 1 hr. Format: functional.
Data set [30] relates to Rattus norvegicus. Kind of data set: Antiinflammatory activity in Wistar rat assessed as inhibition of carrageenan-induced paw edema at 100 mg/kg, after 3 hrs. The format is functional. In a few lines:
as §2

Data set [31] relates to Rattus norvegicus. Put plainly: Antiinflammatory activity in Wistar rat assessed as inhibition of carrageenan-induced paw edema at 100 mg/kg, after 6 hrs. Format: functional. In a few lines:
as §2

The subject of data set [32] is Rattus norvegicus. Put plainly: Antiarthritic activity against adjuvant-induced arthritis in Wistar rat assessed as inhibition of paw edema at 100 mg/kg, po on day 3. The format is functional. Particulars: 72 h. In a few lines:
as §3

For data set [33], the system named is Rattus norvegicus. Kind of data set: Antiarthritic activity against adjuvant-induced arthritis in Wistar rat assessed as inhibition of paw edema at 100 mg/kg, po on day 8. The format is functional. Particulars: 192 h. In a few lines: as §3
Data set [34] concerns Rattus norvegicus. Kind of data set: Antiinflammatory activity in Wistar rat assessed as inhibition of carrageenan-induced paw edema at 100 mg/kg, after 24 hrs. Format: functional. In a few lines: as §2
The subject of data set [35] is Rattus norvegicus. Kind of data set: Antiinflammatory in SKF-525A pretreated Wistar rat assessed as inhibition of carrageenan-induced paw edema at 100 mg/kg, po after 2 hrs. Format: functional.
Data set [36] has as its system Rattus norvegicus. Put plainly: Antiinflammatory in SKF-525A pretreated Wistar rat assessed as inhibition of carrageenan-induced paw edema at 100 mg/kg, po after 24 hrs. Format: functional.
The subject of data set [37] is Rattus norvegicus. Kind of data set: Antiinflammatory activity in Wistar rat assessed as inhibition of carrageenan-induced paw edema at 100 mg/kg, after 4 hrs. The format is functional. The gist of the method: as §2
For data set [38], the system named is Rattus norvegicus. Put plainly: Antiinflammatory in SKF-525A pretreated Wistar rat assessed as inhibition of carrageenan-induced paw edema at 100 mg/kg, po after 3 hrs. Format: functional.

`COc1ccc2c(c1)c(CC(=O)O)c(C)n2C(=O)c1ccc(Cl)cc1` [INDOMETHACIN]: the Activity was -0.11 °C in the data set with Rattus norvegicus [1]; 0.55 °C in the data set on Rattus norvegicus [3]; 0.22 degrees C with Rattus norvegicus [4]; -1.03 °C in the data set on Rattus norvegicus [7]; 0.3 °C in the data set on Rattus norvegicus [12]; 5.68 g in the data set with Rattus norvegicus [16]. In addition, the figures for the Activity in the data set on Mus musculus [19], in the data set on Rattus norvegicus [20] and in the data set with Rattus norvegicus [21] were 16.83, -0.39 °C and 0.35 °C, respectively. Also, the inhibition in vivo at 10 mg/kg in the data set with Rattus norvegicus [2] amounted to 13.3%; in the data set on Rattus norvegicus [5], 37.5%; in the data set with Rattus norvegicus [6] it was 50%; in the data set with Rattus norvegicus [8], 48.1%; in the data set with Rattus norvegicus [9], 43.9%; in the data set listed under Rattus norvegicus [13] it was 58%. In addition, the inhibition in vivo at 10 mg/kg in the data set with Rattus norvegicus [14] amounted to 46.5%; in the data set on Rattus norvegicus [17] it was 65.2%; in the data set with Rattus norvegicus [18], 57.8%. Also, the UI with Rattus norvegicus [10] stood at 31.37; with Rattus norvegicus [15], 42. Besides, the inhibition in vivo at 100 mg/kg in the data set on Mus musculus [11] came out at 51.5%.
Regarding `COc1cc2c(cc1OC)C(CC(=O)Nc1ccc(Cl)cc1)CC2` (configuration not stated), the Activity is -0.54 °C with Rattus norvegicus [1]; 3.51 g with Rattus norvegicus [23]; 0.4 °C in the data set on Rattus norvegicus [3]; -0.11 °C in the data set with Rattus norvegicus [4]; -1.69 °C in the data set with Rattus norvegicus [7]; 0.17 °C in the data set with Rattus norvegicus [12]. Besides, the Activity with Mus musculus [19] was 9.17; in the data set with Rattus norvegicus [20], -0.47 °C; in the data set with Rattus norvegicus [21], 0.41 °C. Moreover, the inhibition in vivo at 100 mg/kg was 63% in the data set on Rattus norvegicus [22]; 59.6% with Rattus norvegicus [24]; 57.9% in the data set with Rattus norvegicus [25]; 4.69% with Rattus norvegicus [27]; 71.9% with Rattus norvegicus [28]; 64.3% in the data set on Rattus norvegicus [29]. Moreover, the inhibition in vivo at 100 mg/kg in the data set on Rattus norvegicus [30] stood at 60.9%; with Mus musculus [11], 73.5%; in the data set with Rattus norvegicus [31], 61.1%; with Rattus norvegicus [32], 28.6%; in the data set on Rattus norvegicus [33] it was 8.08%; in the data set with Rattus norvegicus [34], 70%. Besides, the inhibition in vivo at 100 mg/kg in the data set with Rattus norvegicus [35] was 56.1%; in the data set with Rattus norvegicus [36], 68.2%; in the data set on Rattus norvegicus [37], 60.9%; with Rattus norvegicus [38], 56.7%. In addition, the UI in the data set on Rattus norvegicus [26] came to 0.
